Source: ChEMBL document CHEMBL1127751, “Novel Asp32-replacement tetrapeptide analogues as potent and selective CCK-A agonists” (J Med Chem, 1994)
Starred links: 1 amine or outer side, 2 acyl side, 3 side chain; linkers in the order of their positions; H or OH if unused. Non-standard residues stand in square brackets, D forms with d. Residues, ends and D or L forms follow the SMILES beside them. Groups on a side chain read outwards from the residue. ξ: configuration not given here. *: point of attachment. NMeF = CN[C@@H](Cc1ccccc1)C(=O)O; ξW = NC(Cc1c[nH]c2ccccc12)C(=O)O; NH(2-Me-phenyl) = Cc1ccccc1N*; ξNMeF = CNC(Cc1ccccc1)C(=O)O; β3hP = O=C(O)C[C@@H]1CCCN1; ξF = NC(Cc1ccccc1)C(=O)O; Boc = CC(C)(C)OC(=O)*; CO = O=C([*:1])[*:2]; Sar = CNCC(=O)O

Tests used:
[1] = test system: Cholecystokinin receptor type B (Cavia porcellus); test: Percent inhibition of specific [125I]Bolton-Hunter CCK-8 binding in guinea pig cortex at 10e-6 M
[2] = molecular target: T1, Cholecystokinin receptor type A (Cavia porcellus) (UniProt Q63931); test: Percent response in PI hydrolysis relative to maximal response elicited by CCK-8 in guinea pig at 10e-6 M
T1 sequence (whole entry): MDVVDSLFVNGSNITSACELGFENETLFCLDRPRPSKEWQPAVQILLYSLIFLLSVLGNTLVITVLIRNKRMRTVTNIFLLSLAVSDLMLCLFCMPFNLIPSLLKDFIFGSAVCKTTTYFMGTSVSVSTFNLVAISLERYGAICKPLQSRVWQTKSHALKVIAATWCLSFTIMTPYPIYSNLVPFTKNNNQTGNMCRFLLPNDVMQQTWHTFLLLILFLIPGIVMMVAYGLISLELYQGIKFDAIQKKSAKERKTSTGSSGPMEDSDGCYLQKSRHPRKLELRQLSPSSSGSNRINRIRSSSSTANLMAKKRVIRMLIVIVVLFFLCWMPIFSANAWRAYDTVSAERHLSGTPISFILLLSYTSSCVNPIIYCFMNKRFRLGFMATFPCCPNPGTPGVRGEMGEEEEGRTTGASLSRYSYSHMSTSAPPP

[3] = molecular target: T2, Cholecystokinin receptor type A (Cavia porcellus, UniProt Q63931); test: Concentration that inhibited 50% of specific binding of [125I]Bolton-Hunter CCK-8 binding in guinea pig pancreas
T2 sequence (Q63931 whole entry): T1 sequence (whole entry)

[4] = species: Rattus norvegicus; test: Dose required to reduce food intake by 50% in rats; type: functional
Method in brief: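 Rats dosed intraperitoneally in nmol/kg, with 7–8 animals per group in each experiment. Food intake was compared with vehicle controls. The dose reducing intake by 50% was calculated from the dose–response data and reported with an interval.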

inhibition [1] | PI hydrolysis [2] | IC50 [3] | Structure (SMILES) | ED50 [4]
5% | 24% |  | Cc1ccccc1NC(=O)NCCCC[C@H](NC(=O)C(Cc1c[nH]c2ccccc12)NC(=O)OC(C)(C)C)C(=O)N(C)CC(=O)NC(Cc1ccccc1)C(N)=O (stereo not given in full) (Boc-[ξW]K([CO-NH(2-Me-phenyl)])[Sar][ξF]-NH2) | 
13% | 92% | 17 nM | Cc1ccccc1NC(=O)NCCCC[C@H](NC(=O)C(Cc1c[nH]c2ccccc12)NC(=O)OC(C)(C)C)C(=O)N1CCC[C@H]1CC(=O)N(C)C(Cc1ccccc1)C(N)=O (stereo partly drawn) (Boc-[ξW]K([CO-NH(2-Me-phenyl)])[β3hP][ξNMeF]-NH2) | 
0% | 28% |  | Cc1ccccc1NC(=O)NCCCC[C@H](NC(=O)C(Cc1c[nH]c2ccccc12)NC(=O)OC(C)(C)C)C(=O)NCC(=O)N(C)C(Cc1ccccc1)C(N)=O (stereo not given in full) (Boc-[ξW]K([CO-NH(2-Me-phenyl)])G[ξNMeF]-NH2) | 
 |  | 921 nM | Cc1ccccc1NC(=O)NCCCC[C@H](NC(=O)[C@H](Cc1c[nH]c2ccccc12)NC(=O)OC(C)(C)C)C(=O)NCC(=O)N[C@@H](Cc1ccccc1)C(N)=O (Boc-WK([CO-NH(2-Me-phenyl)])GF-NH2) | 
7% | 7% | 1180 nM | Cc1ccccc1NC(=O)NCCCC[C@H](NC(=O)C(Cc1c[nH]c2ccccc12)NC(=O)OC(C)(C)C)C(=O)NCCCCC(=O)N(C)C(Cc1ccccc1)C(N)=O (stereo not given in full) | 
11% | 67% | 27 nM | Cc1ccccc1NC(=O)NCCCC[C@H](NC(=O)C(Cc1c[nH]c2ccccc12)NC(=O)OC(C)(C)C)C(=O)NCCCC(=O)N(C)C(Cc1ccccc1)C(N)=O (stereo not given in full) | 
39% | 89% | 16 nM | Cc1ccccc1NC(=O)NCCCC[C@H](NC(=O)C(Cc1c[nH]c2ccccc12)NC(=O)OC(C)(C)C)C(=O)N[C@@H]1CC(=O)N([C@@H](Cc2ccccc2)C(N)=O)C1 (stereo not given in full) | 0.03 µmol/kg
 |  | 84 nM | Cc1ccccc1NC(=O)NCCCC[C@H](NC(=O)[C@H](Cc1c[nH]c2ccccc12)NC(=O)OC(C)(C)C)C(=O)N(C)CC(=O)N(C)[C@@H](Cc1ccccc1)C(N)=O (Boc-WK([CO-NH(2-Me-phenyl)])[Sar][NMeF]-NH2) | 
 | 16% | 126 nM | Cc1ccccc1NC(=O)NCCCC[C@H](NC(=O)C(Cc1c[nH]c2ccccc12)NC(=O)OC(C)(C)C)C(=O)NCCC(=O)NC(Cc1ccccc1)C(N)=O (stereo not given in full) | 
 | 2% | 1800 nM | Cc1ccccc1NC(=O)NCCCC[C@H](NC(=O)C(Cc1c[nH]c2ccccc12)NC(=O)OC(C)(C)C)C(=O)NCCCCC(=O)NC(Cc1ccccc1)C(N)=O (stereo not given in full) | 
14% | 61% | 62 nM | Cc1ccccc1NC(=O)NCCCC[C@H](NC(=O)C(Cc1c[nH]c2ccccc12)NC(=O)OC(C)(C)C)C(=O)N(C)CCC(=O)NC(Cc1ccccc1)C(N)=O (stereo not given in full) | 
11% | 8% | 393 nM | Cc1ccccc1NC(=O)NCCCC[C@H](NC(=O)C(Cc1c[nH]c2ccccc12)NC(=O)OC(C)(C)C)C(=O)N(C)CCCC(=O)NC(Cc1ccccc1)C(N)=O (stereo not given in full) | 
11% | 9% | 749 nM | Cc1ccccc1NC(=O)NCCCC[C@H](NC(=O)C(Cc1c[nH]c2ccccc12)NC(=O)OC(C)(C)C)C(=O)NCCCC(=O)NC(Cc1ccccc1)C(N)=O (stereo not given in full) | 
14% | 17% |  | Cc1ccccc1NC(=O)NCCCC[C@H](NC(=O)C(Cc1c[nH]c2ccccc12)NC(=O)OC(C)(C)C)C(=O)NCC(=O)NC(Cc1ccccc1)C(N)=O (stereo not given in full) (Boc-[ξW]K([CO-NH(2-Me-phenyl)])G[ξF]-NH2) | 
 | 4% | 1330 nM | Cc1ccccc1NC(=O)NCCCC[C@H](NC(=O)C(Cc1c[nH]c2ccccc12)NC(=O)OC(C)(C)C)C(=O)NCCCCCC(=O)N(C)C(Cc1ccccc1)C(N)=O (stereo not given in full) | 
 | 33% |  | Cc1ccccc1NC(=O)NCCCC[C@H](NC(=O)C(Cc1c[nH]c2ccccc12)NC(=O)OC(C)(C)C)C(=O)N(C)CC(=O)N(C)C(Cc1ccccc1)C(N)=O (stereo not given in full) (Boc-[ξW]K([CO-NH(2-Me-phenyl)])[Sar][ξNMeF]-NH2) | 
4% | 64% | 19 nM | Cc1ccccc1NC(=O)NCCCC[C@H](NC(=O)C(Cc1c[nH]c2ccccc12)NC(=O)OC(C)(C)C)C(=O)N(C)CCCC(=O)N(C)C(Cc1ccccc1)C(N)=O (stereo not given in full) | 
8% | 1% | 750 nM | Cc1ccccc1NC(=O)NCCCC[C@H](NC(=O)C(Cc1c[nH]c2ccccc12)NC(=O)OC(C)(C)C)C(=O)N1CCC(=O)N(C(Cc2ccccc2)C(N)=O)CC1 (stereo not given in full) | 
 |  | 265 nM | Cc1ccccc1NC(=O)NCCCC[C@H](NC(=O)[C@H](Cc1c[nH]c2ccccc12)NC(=O)OC(C)(C)C)C(=O)N(C)CC(=O)N[C@@H](Cc1ccccc1)C(N)=O (Boc-WK([CO-NH(2-Me-phenyl)])[Sar]F-NH2) | 
 |  | 141 nM | Cc1ccccc1NC(=O)NCCCC[C@H](NC(=O)[C@H](Cc1c[nH]c2ccccc12)NC(=O)OC(C)(C)C)C(=O)NCC(=O)N(C)[C@@H](Cc1ccccc1)C(N)=O (Boc-WK([CO-NH(2-Me-phenyl)])G[NMeF]-NH2) | 
 | 68% | 239 nM | Cc1ccccc1NC(=O)NCCCC[C@H](NC(=O)C(Cc1c[nH]c2ccccc12)NC(=O)OC(C)(C)C)C(=O)N1CCC[C@H]1CC(=O)NC(Cc1ccccc1)C(N)=O (stereo partly drawn) (Boc-[ξW]K([CO-NH(2-Me-phenyl)])[β3hP][ξF]-NH2) | 
 | 36% | 7 nM | Cc1ccccc1NC(=O)NCCCC[C@H](NC(=O)C(Cc1c[nH]c2ccccc12)NC(=O)OC(C)(C)C)C(=O)N(C)CCC(=O)N(C)C(Cc1ccccc1)C(N)=O (stereo not given in full) | 
6% | 5% | 1200 nM | Cc1ccccc1NC(=O)NCCCC[C@H](NC(=O)C(Cc1c[nH]c2ccccc12)NC(=O)OC(C)(C)C)C(=O)NCCCCCC(=O)NC(Cc1ccccc1)C(N)=O (stereo not given in full) | 
9% | 47% | 27 nM | Cc1ccccc1NC(=O)NCCCC[C@H](NC(=O)C(Cc1c[nH]c2ccccc12)NC(=O)OC(C)(C)C)C(=O)NCCC(=O)N(C)C(Cc1ccccc1)C(N)=O (stereo not given in full) | 
